From PubChem BioAssay AID617 (SRMLSC, 2007) come the findings set out here.

Where only a bound is given, the exact number is not on record here.

The test system of the assay is E. coli BW25113 ΔtolC growth inhibition, OD615. Description: growth inhibitors of E. coli tolC mutant, dose response, strain BW25113 ΔtolC::kan (AID 617). An outline of the steps: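 Test system: E. coli BW25113 ΔtolC::kan bacteria | Amount: 1:1000 diluted subculture inoculum | Medium: LB plus kanamycin | Timing: 20 h exposure at 37 °C | Signal: Absorbance at 615 nm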
One may read the IC50 as the concentration needed to halve the response being measured. `COc1ccc(Cl)cc1N1CCN(CCNC(=O)Nc2ccccc2C)CC1`: the IC50 was 43.7 µM.

With `Cc1cc(N2CCC(C)CC2)nc(-n2nc(C)cc2C)n1`, the IC50 was 5.18 µM.

On to `CC1=CC(C)(C)N2C(=O)C3(C(C#N)=C(N)Oc4cc(O)ccc43)c3cccc1c32` (stereo not drawn), for which the IC50 is 4.14 µM.

For the molecule `C=CCc1cc(C)ccc1OCC(O)CN1CCN(c2ccccc2)CC1` (stereo not drawn), the IC50 is 17 µM.

For `O=C(CC(=O)c1cc(Cl)ccc1O)c1ccccc1`, the IC50 is 8.34 µM.

Take `CCn1cc(C(=O)O)c(=O)c2cnc(N3CCN(C(=O)Nc4ccccc4)CC3)nc21`: the IC50 was 1.01 µM.

`CN(C)c1nc(SCCOC(=O)Nc2ccccc2)nc(N(C)C)n1`: the IC50 is 12 µM.

Take `CC(C)c1ccc(OCc2ccc(C(=O)N3CCN(c4ccccn4)CC3)cc2)cc1`: the half-inhibitory concentration (IC50) was 8.11 µM.

`CCOC(=O)c1cnc(-n2cc(C)cn2)nc1Nc1ccccc1OCC`: the IC50 is 16 µM.

Consider `Clc1ccc(OCc2nc(-c3ccccn3)n[nH]2)cc1`, for which the IC50 is 15.4 µM.

On to `Cc1cc(C2N=C(N)Nc3nc4ccccc4n32)c(C)n1-c1ccccc1Cl` (stereo not drawn), for which the IC50 is 6.74 µM.

For the molecule `CN1C(=O)C2(OCC(COc3ccc(Cl)cc3)O2)c2ccccc21` (stereo not drawn), the half-maximal inhibitory concentration (IC50) was 11.1 µM.

With `CC(C)(C)C1CCC2(CC1)C(C#N)=C(SCC(=O)NC1CCCCC1)NC(=O)C2C#N` (stereo not drawn), the IC50 is 6.1 µM.

For `O=C1Nc2ccccc2C12OCC(COc1ccc(Cl)cc1)O2` (stereo not drawn), the IC50 was 17.4 µM.

For the molecule `CCOC(=O)c1cc2sccc2n1Cc1ccc(C#N)cc1`, the IC50 was 11.1 µM.

In the case of `CCOC(=O)Cc1c(C)nc2c(-c3cccc(Br)c3)c[nH]n2c1=O`, the 50% inhibitory concentration (IC50) is 0.17 µM.

Take `Cn1nc(-c2ccc(N3CCOCC3)c(NC(=O)COc3ccccc3)c2)c2ccccc2c1=O`: the IC50 is 8.7 µM.

Consider `COc1ccc(C(=O)Nn2cnc3scc(-c4cccs4)c3c2=O)c(O)c1`, for which the IC50 was 3.24 µM.

For the molecule `CC1CCCN(S(=O)(=O)c2ccc(C(=O)Nc3nnc(-c4ccccc4Cl)o3)cc2)C1` (stereo not drawn), the IC50 was 0.41 µM.

With `Oc1ccc(-c2[nH]ncc2-c2ccc(Cl)cc2)c(O)c1`, the IC50 is 11.1 µM.

Regarding `N#CC1=C(SCC(=O)NC23CC4CC(CC(C4)C2)C3)NC(=O)C(C#N)C12CCCCC2` (stereo not drawn), the IC50 was 4.11 µM.

In the case of `Cc1ccc(C)c(C(=O)CSc2n[nH]c(-c3ccncc3)n2)c1`, the IC50 is 2 µM.

Regarding `Clc1cccc(-c2nc3nc4ccccc4nc3n2Cc2ccco2)c1`, the IC50 is 15 µM.

As for `O=S(=O)(Nc1nc2ccccc2nc1NCc1ccco1)c1ccccc1`, the IC50 was 8.89 µM.

As for `Cc1cc(Cl)ccc1OC(C)C(=O)Nc1ccccc1N1CCOCC1` (stereo not drawn), the IC50 was 8.59 µM.

Consider `Clc1ccc(OCCN2CCN(c3ncnc4sccc34)CC2)cc1`, for which the IC50 is 16.1 µM.

For `Cc1nn(-c2nc3ccccc3n2Cc2ccccc2)c2c1C(=O)CC(C)(C)C2`, the IC50 is 8.51 µM.

Consider `c1coc(CNc2nc(N3CCCCC3)nc3ccccc23)c1`, for which the IC50 is 16.9 µM.

As to `C=CCOC(=O)C(C#N)c1nc2ccccc2nc1N1CCCC1` (stereo not drawn), the IC50 is 8.74 µM.

Regarding `CN(Cc1ccccc1)c1nc2c(c(=O)n(C)c(=O)n2C)n1CCCc1ccccc1`, the IC50 was 7.51 µM.

On to `COc1cc(-c2nc(-c3cccc(C)c3)no2)cc(OC)c1OC`, for which the IC50 was 12.2 µM.

In the case of `Cc1cc(C(=O)CSc2nc3ccccc3o2)c(C)n1C1CC1`, the IC50 was 7.02 µM.

As to `Cc1ccc(Cn2c(SCC(C)C)nc3c2c(=O)n(C)c(=O)n3C)cc1`, the IC50 was 89.6 µM.

For the molecule `CC(=O)Nc1cccc(NC(=O)c2oc3ccccc3c2C)c1`, the IC50 is 8.33 µM.

With `CCCOC(=O)/C(C(N)=NCc1ccccc1)=C(\O)OCCC`, the IC50 is 16.4 µM.

Take `CC(C)OCCCNc1ncnc2c1[nH]c1ccccc12`: the IC50 was 5.88 µM.

`Cc1noc(C)c1C(=O)Nc1sc(C)c(-c2ccccc2)c1C#N`: the IC50 was 9.36 µM.

In the case of `Oc1c(CN2CCc3ccccc3C2)cc(Cl)c2cccnc12`, the IC50 is 8.71 µM.

Consider `Cc1csc(NC(=O)c2cccc(Cn3nc(C)c(Br)c3C)c2)n1`, for which the IC50 is 10.3 µM.

On to `Cc1ccc2[nH]c(=O)c(CN(Cc3nnnn3Cc3ccccc3)C3CCCC3)cc2c1`, for which the IC50 was 53.3 µM.

In the case of `CCOC(=O)N1CCN(C(=O)COc2ccc(S(=O)(=O)Nc3ccc(OCC)cc3)cc2)CC1`, the IC50 is 2 µM.

Turning to `CCn1c(C(=O)N2CCC(Cc3ccccc3)CC2)cc2sccc21`, the IC50 is 10.2 µM.

As to `CC(C)c1ccc(OCc2nc(-c3ccccn3)no2)c(Br)c1`, the IC50 is 14.9 µM.

In the case of `Cc1ccc(OCc2nc(C#N)c(NCc3ccc4c(c3)OCO4)o2)cc1`, the IC50 was 6.03 µM.

With `Cc1cccc(Cc2c(C)nc3c(C(=O)NCc4ccco4)cnn3c2C)c1`, the IC50 was 49.6 µM.

As for `N=c1c2c(-c3ccccc3)c(-c3ccccc3)n(Cc3ccco3)c2ncn1Cc1ccco1`, the IC50 was 4.32 µM.

As to `COc1ccc(Cn2nnnc2C(C(C)C)N2CCc3ccccc32)cc1` (stereo not drawn), the IC50 was 12.7 µM.

`CC1Cc2cc(-c3csc(NC(=O)Cc4cccs4)n3)ccc2N1S(C)(=O)=O` (stereo not drawn): the IC50 is 15.3 µM.

Take `NC1C2CN(c3nc4c(cc3F)c(=O)c(C(=O)O)cn4-c3ccc(F)cc3F)CC12` (stereo not drawn): the IC50 is less than 0.2 µM.

For the molecule `CC(C)Cn1c(N)c(C(=O)NCc2cccs2)c2nc3ccccc3nc21`, the IC50 was 12.9 µM.

For `CN1CCN(CC(=O)N2CCn3c4c(c5cc(C6CCCCC6)ccc53)CCCC42)CC1` (stereo not drawn), the IC50 was 66.7 µM.

On to `Brc1cc(Br)c2ncnc(N3CCCCC3)c2c1`, for which the IC50 is 34.6 µM.

Regarding `Cc1cc(C(=O)OCc2nnc(-c3ccccc3)o2)c(C)n1-c1ccccc1`, the IC50 was 9.88 µM.

`COc1ccc2[nH]c3c(=O)n(CCCCC(=O)NCCN4CCCC4)c(=S)[nH]c3c2c1`: the IC50 is 17.4 µM.

Consider `CCOC(=O)c1sc2nc(CC(=O)OC)nc(N3CCN(c4ccccn4)CC3)c2c1C`, for which the IC50 is 25.1 µM.

For `CSc1nc2ccc(NS(=O)(=O)c3ccc4c(c3)OCCO4)cc2s1`, the IC50 is 2.88 µM.

With `C=C(C)COc1ccc(-c2n[nH]c(C)c2Oc2ccccc2OC)c(O)c1`, the IC50 is 8.36 µM.

On to `O=C(N1CCN(c2ccccn2)CC1)N1c2ccccc2Sc2ccccc21`, for which the IC50 was 19.4 µM.

For the molecule `Cc1ccc(CN2CCSc3ccc(C(=O)N4CCN(c5ncccn5)CC4)cc32)cc1`, the IC50 was 17 µM.

For the molecule `O=C(Nc1ccc(Cl)cc1)N(Cc1cccs1)Cc1cccs1`, the IC50 is 10.7 µM.

`Cc1ccccc1S(=O)(=O)Cc1ccc(C(=O)N2CCN(c3cccc(C)c3C)CC2)o1`: the IC50 is 30.8 µM.

Regarding `O=C(COc1ccccc1)Nc1nnc(-c2ccc(Cl)s2)o1`, the IC50 was 1.86 µM.

With `Cc1csc(NC(=O)C2CCCN(S(=O)(=O)c3ccc(Br)s3)C2)n1` (stereo not drawn), the IC50 is 12.2 µM.

As for `CC(C)(C)n1nnnc1C(c1cccs1)N(Cc1ccccc1)Cc1cccnc1` (stereo not drawn), the IC50 was 8.37 µM.

For `CCc1cc(C(=O)Cc2ccc(F)cc2)c(O)cc1O`, the IC50 is 7.76 µM.

For the molecule `COc1ccc(OCC(O)Cn2c(=N)n(Cc3ccccc3)c3ccccc32)cc1` (stereo not drawn), the IC50 is 23.9 µM.

For `CCOc1cc(S(=O)(=O)n2cc(-c3ccc(F)cc3)c(N)n2)cc(OCC)c1OCC`, the IC50 is 21 µM.

As to `COC(=O)c1ccc(O)c(Sc2cc(C(=O)OC)ccc2O)c1`, the IC50 was 1.91 µM.

Consider `Cn1c(Oc2ccccc2NCc2cc(Br)ccc2O)cc(=O)n(C)c1=O`, for which the IC50 is 4.08 µM.

`Cc1ccc(Cn2ccc(NC(=O)c3cc(CC(C)C)on3)n2)cc1`: the IC50 was 8.54 µM.

In the case of `COC(=O)c1ccc(Oc2nc(N3CCCCC3)nc(N3CCOCC3)n2)cc1`, the IC50 was 20.3 µM.

`O=c1ccsn1Cc1ccccc1`: the IC50 was 3.15 µM.

As to `CCc1c(C)nc2cc(-c3cc(OC)cc(OC)c3)nn2c1N1CCCC1`, the IC50 was 25.5 µM.

For `O=C(CS(=O)(=O)c1ccccc1)Nc1nc(-c2ccccc2)cs1`, the IC50 was 8.07 µM.

`CCn1cc(Br)c(C(=O)Nc2ccc(C(=O)OC(C)C)cc2)n1`: the IC50 was 12.3 µM.

With `Cc1cccc(-c2nc(CS(=O)CC(=O)NCCCSC3CCCCC3)c(C)o2)c1` (stereo not drawn), the IC50 is 10.1 µM.

Take `CCOC(=O)c1cnc(-n2nc(C)cc2C)nc1NC(C)c1ccccc1` (stereo not drawn): the IC50 was 2.76 µM.

For `Oc1c(C(c2ccco2)N2CCN(C(c3ccccc3)c3ccccc3)CC2)sc2ncnn12` (stereo not drawn), the IC50 is 13.3 µM.

Take `O=C(c1ccco1)N1CCN(c2ncnc3c2[nH]c2ccc(Br)cc23)CC1`: the IC50 was 44.5 µM.

On to `CC(C)c1nnc(NC(=O)c2c(O)c3cccc4c3n(c2=O)CC4)s1`, for which the IC50 was 34.7 µM.

As for `O=C(CC1CCCCC1)c1c(O)c2ccccc2oc1=O`, the IC50 was 1.72 µM.

For `N#Cc1c(N)oc(-c2ccc3c(c2)OCO3)c1-c1ccc2c(c1)OCO2`, the IC50 is 49.9 µM.

On to `O=C(NCc1ccco1)c1cnn2c1NC(c1ccc(Br)cc1)CC2C(F)(F)F` (stereo not drawn), for which the IC50 was 12.8 µM.

With `Cc1cccc(N(C)C(=O)c2cc3cc4ccc(C)cc4nc3o2)c1`, the IC50 is 23.9 µM.

As to `COc1ccc(-c2cnc(SCC(=O)Nc3cc(C)on3)n2Cc2ccco2)cc1`, the IC50 was 35.7 µM.

Take `Cc1cccc(N=c2oc3cc(O)ccc3cc2C(N)=O)c1`: the half-maximal inhibitory concentration (IC50) was 23 µM.

Turning to `N#Cc1nc(COc2ccccc2F)oc1NCCc1ccccc1`, the IC50 is 16.7 µM.

On to `Clc1ccc(OCCn2ccnc2)c2ccccc12`, for which the IC50 was 5.58 µM.

With `N#C/C(=C\c1cccs1)Sc1nc2ccccc2s1`, the IC50 was 9.02 µM.

Take `Cc1ccc(SC/C(O)=C(\C#N)c2nc3ccccc3s2)cc1`: the IC50 was 1.03 µM.

`Cc1ccc(C)n1-n1c(C)nc2sc3c(c2c1=O)CCCCC3`: the IC50 was 69.2 µM.

In the case of `CC(C)(C)c1csc(NC(=O)c2ccc(Cl)s2)n1`, the IC50 was 29.6 µM.

Turning to `O=C1CC(c2ccco2)CC2=C1C1c3ccccc3C(=O)N1c1ccccc1N2` (stereo not drawn), the IC50 was 22.7 µM.

For `CCc1ccc(S(=O)(=O)NCCc2csc(-c3ccccc3)n2)s1`, the IC50 was 8.87 µM.

Consider `COc1ccc(Cl)cc1CN1CCN(c2nc(C)cc(C)c2C#N)CC1`, for which the 50% inhibitory concentration (IC50) is 13.2 µM.

In the case of `CC(C)Cc1cc(C(=O)Nc2sc3c(c2C#N)CCCC3)no1`, the IC50 is 8.44 µM.

Regarding `O=c1cc(O)c2c(=O)n3c4c(cccc4c2o1)CCC3`, the IC50 was 2.82 µM.

As to `Cn1c(CSc2nnc(SCc3ccccc3)s2)nc2ccccc21`, the IC50 was 22.5 µM.
